# Screening results (PubChem)
# Shown are actives, neighbours in structure and some others; about 2.5% of the full set was active somewhere.
# E-selectin induc: E-selectin induction on HUVECs. P16581. AID 686992. activation, % at 7.58 µM. HUVEC E-selectin immunofluorescence imaging; normalized: neutral wells 0, TNF-alpha wells 100. 260,000 compounds, 0.37% hits;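 active means mean E-selectin-positive cell signal at least 10% of the positive control, reached in at least 60% of replicates, without over 20% cell loss; inconclusive means no rule given, readout overlaps actives, possibly toxicity-flagged; inactive means the rest, including those meeting only one limit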
# Target sequence (P16581 whole entry, looked up): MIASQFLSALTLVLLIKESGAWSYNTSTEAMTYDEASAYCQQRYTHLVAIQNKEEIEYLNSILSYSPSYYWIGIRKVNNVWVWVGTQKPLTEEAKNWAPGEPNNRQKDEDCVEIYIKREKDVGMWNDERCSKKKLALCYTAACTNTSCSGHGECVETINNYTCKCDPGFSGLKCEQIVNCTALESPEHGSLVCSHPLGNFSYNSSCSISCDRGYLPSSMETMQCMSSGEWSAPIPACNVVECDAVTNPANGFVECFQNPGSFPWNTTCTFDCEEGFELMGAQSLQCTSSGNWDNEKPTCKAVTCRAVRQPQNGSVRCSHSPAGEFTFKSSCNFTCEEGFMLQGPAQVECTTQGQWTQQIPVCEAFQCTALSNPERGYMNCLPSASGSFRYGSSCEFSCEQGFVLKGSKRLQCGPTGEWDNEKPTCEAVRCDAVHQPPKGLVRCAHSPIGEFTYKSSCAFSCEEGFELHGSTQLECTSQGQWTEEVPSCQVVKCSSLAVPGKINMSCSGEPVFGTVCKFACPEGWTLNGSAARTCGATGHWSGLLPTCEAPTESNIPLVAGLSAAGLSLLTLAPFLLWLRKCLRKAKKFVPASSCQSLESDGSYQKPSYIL
#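 Read-out: % PE-positive cells | Test system: HUVEC | Doses: One compound dose added by pin transfer | Buffer or medium: EGM-2 over gelatin coat | Signal: Immunofluorescence imaging | Benchmarks: TNF-alpha, DMSO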
# ERAP1 HTS inh: inhibitors of human ERAP1 aminopeptidase; recombinant ERAP1, Leu-AMC fluorescence, 60 min; inhibition, % at 10.7 µM; 340,000 compounds, 0.15% hits; AID 652197;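 active means mean replicate inhibition of at least 30%, or all replicates individually reaching that 30% level; inactive means mean below 30% and not every replicate reaching it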;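 further: 0% = neutral control wells and 100% = L-leucinethiol positive control wells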
# DENV2 CPE rescue: protects cells from dengue virus 2 cytopathic effect; CPE inhibition, % at 9.99 µM; AID 651640; 350,000 compounds, 1.7% hits; DENV2-infected cells, cytopathic effect rescue, plate reader; in the data active means CPE inhibition above about 20%, passing the limit was not always enough; inconclusive means no clear call, values can overlap the other calls; tested in BHK-21 cells;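 further: 0% = median of neutral control wells and 100% = median of positive control wells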
# SIRT5 block: sirtuin-5 (human) deacylase inhibition; Q9NXA8; Purified SirT5, succinyl-peptide AMC, trypsin-coupled fluorescence; inhibition, % at 15 µM; 330,000 compounds, 1.1% hits; AID 652115; in the data active means inhibition above about 15%; inconclusive means no clear call, values can overlap the other calls
# PglD DTNB: PglD (C. jejuni) enzyme inhibition; purified PglD enzyme, DTNB colorimetric CoA detection; inhibition, % at 12.5 µM; 360,000 compounds, 0.098% hits; AID 602405; in the data active means inhibition above about 16%, passing the limit was not always enough; inconclusive means no clear call, values can overlap the other calls
# * = called active by the depositor; ? = inconclusive; . = no result given; ! = not active in a repeat.
SMILES,E-selectin induc,ERAP1 HTS inh,DENV2 CPE rescue,SIRT5 block,PglD DTNB
CN1OC[C@@H]2CN(C(=O)CCc3ccccc3)[C@H](c3cccc(N4CCOCC4)c3)C[C@@H]21,0,2,-1,-6,-4
O=C(NCCc1ccccc1)C(=Cc1ccc(C(=O)O)cc1)C(=O)NCCc1ccccc1,.,-6,1,-1,-1
C=CCSc1nnc2nc3c(nn12)c1cc(C)ccc1n3CC=C,.,.,.,.,-3
COc1ccccc1-c1c(C)nn2c(NCCN3CCCC3)cc(C)nc12,94*,2,2,-2,-3
COc1ccc(S(=O)(=O)Nc2ccc3c(c2)C(=O)N([C@H](C)CO)C[C@H](C)[C@H](CN(C)S(=O)(=O)c2ccc(Cl)cc2)OCCCC[C@@H](C)O3)cc1,0,-1,-16,10,0
C[C@H](CO)N1C[C@H](C)[C@H](CN(C)Cc2ccc(-c3ccccc3)cc2)OCc2ccccc2-c2ccccc2C1=O,0,-2,5,19*,.
CCCC(=O)N1CCN(c2nc3c(OC)ccc(Cl)c3s2)CC1,.,2,-5,2,-1
CC1CN(CCOc2cccc(Oc3ccccc3)c2)CC(C)O1 (stereo unspecified),.,1,-4,-5,7
Cc1cc(C)nc(NC(=O)c2ccc([N+](=O)[O-])o2)n1,.,-2,93*,-2,.
COc1ccc(C#Cc2cccc(-c3nc(C(=O)NCc4ccc5c(c4)OCO5)cc4c3[C@@H](CCO)N(S(=O)C(C)(C)C)C4)c2)cc1OC (stereo partly specified),1,2,?,6,.
C[C@@H]1CN([C@H](C)CO)S(=O)(=O)c2ccc(-c3cccc(F)c3)cc2O[C@@H]1CN(C)S(=O)(=O)c1ccc(F)cc1,0,0,-3,20*,1
CO[C@@H](CN(C)C(=O)c1cnccn1)[C@H](C)CN([C@@H](C)CO)S(=O)(=O)c1ccc(F)cc1,0,1,27*,1,-1
OCCc1ccc(NCCc2cccs2)cc1,0,-2,21*,6,0
CNC[C@H]1OCCCC[C@@H](C)Oc2ccc(NS(C)(=O)=O)cc2C(=O)N([C@H](C)CO)C[C@@H]1C,0,.,.,.,.
Cc1ccc(NC(=O)CCN2CCN(C)CC2)cc1,0,4,-1,-2,1
CCN1C(=O)/C(=C/C=C2/Sc3ccc4ccccc4c3N2CCO)SC1=S,34*,-2,-1,.,1
Oc1cccc(NC(=S)Nc2ccccc2)c1,0,-3,4,-5,-13
CCCCN(CC)CCCNC(=O)CC1Oc2ccccc2NC1=O (stereo unspecified),.,-1,-1,17*,-3
O=C(Nc1ccccc1C(=O)NCc1cccnc1)c1ccccc1Cl,0,0,64*,-1,1
Cc1noc(C)c1NC(=O)N(C)C[C@H]1OCCCC[C@H](C)Oc2ccc(NC(=O)c3ccncc3)cc2C(=O)N([C@@H](C)CO)C[C@@H]1C,0,0,8,-2,-2
Cc1cccc(N2CCN(C(=O)Cn3cnc4c3c(=O)n(C)c(=O)n4C)CC2)c1C,.,.,.,.,-1
CC(C)(C)OC(=O)N/N=C\c1ccc(OC(=O)c2ccco2)cc1,.,-2,9,-6,.
COc1ccc(C#Cc2ccc([C@H]3[C@@H](CO)N4CCCCN(S(=O)(=O)c5ccccc5)C[C@@H]34)cc2)cc1,0,1,82*,2,-4
O=C(NNc1cccc(Cl)n1)Nc1cccc(Cl)c1,.,.,.,.,-3
O=C(CC1CC1)N1CC(=O)N2[C@@H](CO)[C@@H](c3ccc(C#Cc4cccc(F)c4)cc3)[C@@H]2C1,0,-3,29*,0,.
SMILES,E-selectin induc,ERAP1 HTS inh,DENV2 CPE rescue,SIRT5 block,PglD DTNB
COc1cc(/C=C/C(=O)O)cc(S(=O)(=O)Nc2cccc(S(=O)(=O)N3CCOCC3)c2)c1OC,-1,.,-2,22*,-3
COc1ccc(NC(=O)NCCN2CCN(c3cc(OC)ccc3OC)CC2)cc1,.,1,-1,28*,-4
CC(C)[C@H](NC(=O)C1CCN(S(=O)(=O)c2ccc(F)cc2)CC1)C(=O)N1CCCC1,.,2,2,-1,-4
CCN(CC)CCNC(=O)CNC(=S)N(CCCN1CCOCC1)Cc1cccs1,0,3,1,4,0
CCc1ccccc1NC(=O)CNC(=O)CNC(=O)c1cccs1,.,0,-16,53*,7
CC(/C=N/NC(=O)c1nn(C)c(C)c1Br)=C\c1ccccc1,.,5,25*,.,-3
Cc1ccccc1S(=O)(=O)N1CC(=O)N2[C@@H](CO)[C@H](c3ccc(C#CCN(C)C)cc3)[C@@H]2C1,1,1,14,-1,.
COc1ccccc1/C=C/C=O,.,0,25*,0,1
CC1(C(=O)Nc2cccc(OC(F)(F)F)c2)Cc2c(-c3cccc(C(N)=O)c3)ccnc2O1 (stereo unspecified),0,0,21*,0,-5
C[C@@H]1CN([C@H](C)CO)C(=O)c2cccc(NC(=O)Nc3ccc(F)cc3)c2O[C@H]1CN(C)Cc1ccncc1,40*,1,?,.,-2
Cn1cccc1/C=C1\SC(=Nc2ccccc2)NC1=O,-2,5,-2,1,-5
C[C@H](CO)N1C[C@H](C)[C@@H](CN(C)Cc2ccccn2)Oc2ncc(Br)cc2C1=O,-1,-3,11,25*!,4
COc1ccc(CN(C)C[C@H]2Oc3ccc(NC(=O)C4CC4)cc3CC(=O)N([C@H](C)CO)C[C@@H]2C)cc1,1,-1,79*,2,.
CCC(C)CN1C(=O)CSCC1(C)C(=O)Nc1ccc2c(c1)OCCO2 (stereo unspecified),0,4,31*,2,.
C/C(=N\Nc1ccc(Cl)c(C(=O)O)c1)c1ccc[nH]1,0,.,2,24*,.
CCCNC(=O)N1CC2(CN(C(C)=O)C2)c2c(n(C)c3cc(OC)ccc23)[C@H]1CO,0,.,-5,.,.
O=[N+]([O-])c1ccc(N2CCN(c3ccc([N+](=O)[O-])cc3CO)CC2)c(CO)c1,45*,-4,8,-5,3
COCCCNC(=O)Cn1nc(-c2ccccc2OC)ccc1=O,.,.,.,.,1
CCS(=O)(=O)c1ccc2oc(Nc3ccc(OC)c(OC)c3)nc2c1,2,0,-3,3,-5
CCc1c(C)c2cc(Cl)c(O)c(CN(CC)CC)c2oc1=O,.,85*,-8,-194,-4
